Data set [1] can be described thus: Cytotoxicity against human CEM-SS cells by MTT assay. The format is cell-based. Put shortly: (§1)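 Uninfected cells were incubated in parallel with a range of compound concentrations. Viability was read by MTT reduction to formazan, OD 540 nm. CC50 was calculated with the same median-effect program used for IC50. Mean of 2 separate experiments.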
A general note: Tetrazolium dyes change colour on reduction, which living cells bring about.

Data set [2] deals with HCT-116. The experiment in a line: Cytotoxicity against human HCT116 cells after 3 hrs by MTS assay. The data set is classed as functional, cell-based. The settings on record: HCT-116, 3 h. Put shortly: (§2)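 Medium was DMEM-Glutamax for KB and HepG2 and RPMI 1640 for the other lines, each with 10% FCS, at 37 °C, 5% CO2. Cells were seeded at 500–800 per well and left to adhere for 24 h. Compounds in DMSO were added at 10^-5 M final, with 3 h exposure. Readout was MTS absorbance versus control wells after blank subtraction; triplicate.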

Data set [3] can be described thus: Cytotoxicity against human MT4 cells by MTT assay. The data set is classed as cell-based. The essentials:
as §1

The next data set relates to SK-OV-3. The experiment in a line: Antiproliferative activity against human SKOV3 cells at 10 uM after 3 hrs by MTS assay. The format is functional. The conditions noted are these: SK-OV-3, 3 h. The essentials: as §2
In data set [4] the test system is PC-3. The experiment in a line: Cytotoxicity against human PC3 cells after 3 hrs by MTS assay. The format is functional, cell-based. The settings on record: PC-3, 3 h. The essentials: as §2
The subject of data set [5] is HCT-116. The data set can be described thus: Antiproliferative activity against human HCT116 cells at 10 uM after 3 hrs by MTS assay. The format is functional. The settings on record: HCT-116, 3 h. Put shortly:
as §2

Data set [6] has as its system Human immunodeficiency virus 1. The data set can be described thus: Antiviral activity against HIV1 3B in human MT4 cells assessed as inhibition of viral replication. The data set is classed as functional, organism-based. The conditions noted are these: Human immunodeficiency virus 1, 3B. The essentials:
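MT-4 cells in RPMI 1640 with 10% FCS at 37 °C, 5% CO2, infected with HIV-1 IIIB at 5 TCID50. After 30 min adsorption, cells were washed and resuspended at 10^5 cells/mL with serial compound dilutions. Inhibition of virus-induced cytopathogenicity was read after 5 days. IC50 came from a median-effect plot; mean of 2 experiments.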

Data set [7] deals with HL-60. The data set can be described thus: Cytotoxicity against human HL60 cells after 3 hrs by MTS assay. The format is functional, cell-based. The conditions noted are these: HL-60, 3 h. The essentials: as §2
Data set [8] concerns KB. The experiment in a line: Cytotoxicity against human KB cells after 3 hrs by MTS assay. The format is functional, cell-based. The essentials: as §2
The test system of another data set is SF-268. The data set can be described thus: Antiproliferative activity against human SF268 cells at 10 uM after 3 hrs by MTS assay. The data set is classed as functional. The conditions noted are these: SF-268, 3 h. Put shortly: as §2
Data set [9] deals with PC-3. The data set can be described thus: Antiproliferative activity against human PC3 cells at 10 uM after 3 hrs by MTS assay. The data set is classed as functional. The settings on record: PC-3, 3 h. The essentials:
as §2

The test system of data set [10] is Human immunodeficiency virus 1. The data set can be described thus: Antiviral activity against HIV1 LAI in human CEM-SS cells assessed as inhibition of viral replication. The conditions noted are these: Human immunodeficiency virus 1, LAI. The data set is classed as functional, organism-based. Put shortly:
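CEM-SS cells in RPMI 1640 with 10% FCS at 37 °C, 5% CO2, infected with HIV-1 LAI at 20 TCID50. After 30 min adsorption, cells were washed and resuspended at 10^5 cells/mL with serial compound dilutions. After 5 days, reverse transcriptase activity of released virus particles was measured. IC50 came from a median-effect plot; mean of 2 experiments.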

The test system of data set [11] is HL-60. The data set can be described thus: Antiproliferative activity against human HL60 cells at 10 uM after 3 hrs by MTS assay. The format is functional. The settings on record: HL-60, 3 h. The essentials: as §2
Data set [12] concerns MCF7. The experiment in a line: Antiproliferative activity against human multidrug-resistant MCF7 cells at 10 uM after 3 hrs by MTS assay. The format is functional. The settings on record: MCF7, 3 h. The essentials: as §2
Data set [13] concerns MCF7. The data set can be described thus: Antiproliferative activity against human MCF7 cells at 10 uM after 3 hrs by MTS assay. The format is functional. The conditions noted are these: MCF7, 3 h. The essentials: as §2
The next data set concerns A549. The data set can be described thus: Antiproliferative activity against human A549 cells at 10 uM after 3 hrs by MTS assay. The settings on record: A549, 3 h. The data set is classed as functional. Put shortly: as §2
A further data set has as its system HepG2. The data set can be described thus: Antiproliferative activity against human HepG2 cells at 10 uM after 3 hrs by MTS assay. The data set is classed as functional. The conditions noted are these: HepG2, 3 h. Put shortly:
as §2

For data set [14], the system named is KB. The data set can be described thus: Antiproliferative activity against human KB cells at 10 uM after 3 hrs by MTS assay. The data set is classed as functional. The essentials: as §2
Data set [15] deals with MCF7. The data set can be described thus: Cytotoxicity against human MCF7 cells after 3 hrs by MTS assay. The data set is classed as functional, cell-based. The conditions noted are these: MCF7, 3 h. The essentials: as §2

A value given as a limit tells only on which side of the number the result lay.

One may read the CC50 as the concentration giving 50% cytotoxicity. Read a high CC50 as better tolerance by the cells. As a reminder, the IC50 is the concentration at which inhibition is half-maximal. By inhibition is commonly meant the percentage by which the read-out fell short of the control. Higher therefore signals a strong effect. As for `CO[C@H]1CC(=O)N[C@H](c2ccccc2)CO[C@H](OC)CCN(Cc2ccc(CN3CC[C@@H](OC)OC[C@@H](c4ccccc4)NC(=O)C[C@H](OC)OC[C@H]3c3ccccc3)cc2)[C@H](c2ccccc2)CO1`, the CC50 is more than 10 µM in [1] and 7.8 µM in data set [3]. For the same compound, the IC50 in the data set on HCT-116 [2] was 10 µM; in the data set with PC-3 [4] it was 10 µM; in [6] it was more than 7.8 µM; in the data set on HL-60 [7], 10 µM; with KB [8], 10 µM; in data set [10], 8.65 µM. The compound further displayed a half-inhibitory concentration (IC50) with MCF7 [15] of 10 µM. The inhibition at 10 µM turned out to be 38% in the data set with SK-OV-3; 47% in the data set with HCT-116 [5]; 27% in the data set on SF-268; 51% in the data set with PC-3 [9]; 54% in the data set on HL-60 [11]; 14% in the data set with MCF7 [12]. Also, the inhibition at 10 µM in the data set with MCF7 [13] turned out to be 45%; in the data set with A549 it was 33%; in the data set on HepG2, 27%; in the data set with KB [14] it was 47%.

As for `CO[C@H]1CCN(Cc2ccc(CN3CCO[C@H](OC)CC(=O)NCCO[C@@H](OC)CC3)cc2)CCO[C@H](OC)CC(=O)NCCO1` (relative stereo), the 50% cytotoxic concentration (CC50) in [1] and in data set [3] was more than 100 µM each time. For the same compound, the inhibition at 10 µM was 0% with SK-OV-3; 7% with HCT-116 [5]; 0% in the data set with SF-268; 0% in the data set with PC-3 [9]; 10% in the data set on HL-60 [11]; 2% in the data set on MCF7 [12]. The inhibition at 10 µM was 13% with MCF7 [13], 0% with A549, 4% in the data set on HepG2 and 0% in the data set with KB [14]. Also, the IC50 in [6] and in data set [10] was more than 100 µM in each case.

Consider `CO[C@@H]1CCN(Cc2ccc(CN3CC[C@@H](OC)OC[C@@H](c4ccccc4)NC(=O)C[C@@H](OC)OC[C@H]3c3ccccc3)cc2)[C@H](c2ccccc2)CO[C@H](OC)CC(=O)N[C@H](c2ccccc2)CO1`, for which the CC50 in [1] and in [3] was more than 10 µM throughout. Further, the inhibition at 10 µM in the data set on SK-OV-3 worked out at 18%; in the data set with HCT-116 [5], 21%; with SF-268 it was 14%; with PC-3 [9], 15%; in the data set with HL-60 [11] it was 31%; in the data set with MCF7 [12], 8%. In addition, the inhibition at 10 µM stood at 25% in the data set with MCF7 [13], 17% in the data set on A549, 0% in the data set with HepG2 and 12% in the data set with KB [14]. For the same compound, the IC50 in data set [6] and in [10] was more than 10 µM throughout.

Turning to `c1cc(CN2CCCNCCNCCCNCC2)ccc1CN1CCCNCCNCCCNCC1` [PLERIXAFOR], the cytotoxic concentration (CC50) is more than 5 µM in data set [1] and 6.5 µM in data set [3]. In addition, the results for the IC50 in [6] and in data set [10] were 0.41 µM and 0.32 µM, respectively.
